Reference: ChEMBL document CHEMBL4651341, “The discovery of a novel series of compounds with single-dose efficacy against juvenile and adult Schistosoma species” (PLoS Negl Trop Dis, 2021)
Converted amounts (≈) assume the structure as drawn.

Legend:
[1] = Plasma protein binding determined at 10uM by LC-MS/MS.; type: ADME, cell-free
Method in brief: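 Equilibrium dialysis of plasma spiked at 10 µM (0.1% DMSO) against PBS pH 7.4, 6 h at 37 °C, duplicates. Both chambers analysed by LC-MS/MS after acetonitrile precipitation. % free = buffer/plasma area ratio; recovery also calculated.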

[2] = Mean half-life in Swiss albino male mice at 1 mg/kg per compound (administered iv in a mixture of 5 compounds to 3 mice) assessed by LCMS/MS.; type: ADME, organism-based; settings: mouse, in vivo
Method in brief: (§1)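 Male Swiss albino mice (~30 g), 3 per experiment, mostly dosed as mixtures of 5 compounds iv via the lateral tail vein. Vehicle: 10% DMSO/90% 50 mM Na2HPO4 with 0.5% Tween-80. Plasma stored at −20 °C and quantified by LC-MS after acetonitrile precipitation.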

Schistosoma japonicum = assay: (§2) Concentration required to kill 50% of 42 day old worms 5 days after drug treatment.; type: functional, organism-based; settings: Chinese, 120 h
[3] = Concentration required to kill 50% HepG2 cells as detected by MTT staining; type: toxicity, cell-based; settings: homo sapiens, read-out: TC50 (the source's name)
Schistosoma mansoni [4] = assay: Concentration required to kill 50% of 21 day old worms 5 days after drug treatment.; type: functional, organism-based; settings: Puerto Rican, 120 h
Method in brief: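 Juvenile S. mansoni (Puerto Rican strain) were perfused from CD1 mice 3 weeks post-infection and washed. They were cultured 6–8 per well in 200 µL DMEM with 2 mM glutamine, penicillin/streptomycin and 10% FCS at 37 °C, 5% CO2. Viability of individual worms was scored on day 5 after dosing (120 h).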

[5] = Plasma protein binding determined at 1uM by LC-MS/MS.; type: ADME, cell-free
[6] = Mean observed clearance in Swiss albino male mice at 1 mg/kg per compound (administered iv in a mixture of 5 compounds to 3 mice) assessed by LCMS/MS.; type: ADME, organism-based; settings: male, Swiss albino, mouse, in vivo, read-out: Clearance (converted)
Method in brief: as §1, with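 “Tween-80. Blood sampled at 5, 15, 30 min and 1, 2, 4, 8, 24 h.” for “Tween-80.”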

Schistosoma haematobium = assay: Concentration required to kill 50% of 84 day old worms 5 days after drug treatment.; type: functional, organism-based; settings: Egyptian, 120 h
[7] = Mean plasma concentration at 4h in Swiss albino male mice at […] per compound (administered orally in a mixture of 5 compounds to 3 mice) assessed by LCMS/MS.; type: ADME, organism-based; settings: mouse, po
[8] = Mean volume of distribution at steady state in Swiss albino male mice at 1 mg/kg per compound (administered iv in a mixture of 5 compounds to 3 mice) assessed by LCMS/MS.; type: ADME, organism-based; settings: mouse, in vivo, read-out: Volume; method in brief: as §1
Schistosoma mansoni [9] = assay: as §2; type: functional, organism-based; settings: Puerto Rican, 120 h
Method in brief: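 Adult S. mansoni were perfused from CD1 mice 6 weeks post-infection and washed. They were cultured 3 pairs per well in 1 mL DMEM with 2 mM glutamine, penicillin/streptomycin and 10% FCS […] at 37 °C, 5% CO2. Viability of individual worms was scored on day 5 (120 h).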

[10] = Concentration required to kill 50% MRC-5 cells as detected by Alamar blue staining; type: toxicity, cell-based, MRC5; settings: homo sapiens, read-out: TC50 (the source's name)
[11] = Mean AUC inf in Swiss albino male mice at 1 mg/kg per compound (administered iv in a mixture of 5 compounds to 3 mice) assessed by LCMS/MS.; type: ADME, organism-based; settings: male, Swiss albino, mouse, in vivo
Method in brief: as §1, with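 “Tween-80. Blood sampled at 5, 15, 30 min and 1, 2, 4, 8, 24 h.” for “Tween-80.”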

[12] = Mean oral bioavailability in Swiss albino male mice at […] per compound (administered in a mixture of 5 compounds to 3 mice) assessed by LCMS/MS.; also: dose 2.5 mg/kg; type: ADME, organism-based; settings: male, Swiss albino, mouse, in vivo, read-out: Bioavailability
[13] = Mean time to peak plasma concentration in Swiss albino male mice at […] per compound (administered orally in a mixture of 5 compounds to 3 mice) assessed by LCMS/MS.; type: ADME, organism-based; settings: mouse, po
[14] = Mean plasma concentration at 24h in Swiss albino male mice at […] per compound (administered orally in a mixture of 5 compounds to 3 mice) assessed by LCMS/MS.; type: ADME, organism-based; settings: mouse, po
[15] = Percentage of parent compound remaining after incubation for 30 minutes with cyropreserved mouse hepatocytes at a concentration of 1uM compound and […], determined by LCMS; type: ADME, tissue-based, Hepatocyte; settings: cryopreserved mouse hepatocytes, read-out: Stability
Method in brief: (§3)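 Compound was incubated at 1 µM final (2 µM working solution mixed 1:1 with hepatocyte suspension) in supplemented KHB pH 7.4. Conditions: 37 °C, 5% CO2, gentle mixing, duplicates. Reaction quenched with ice-cold acetonitrile containing standard; analysed by LC-MS/MS. % remaining = AUC at t / AUC at T0.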

[16] = Partition coefficient of compound between n-octanol and PBS (pH7.4); type: physicochemical; settings: octanol/water, pH 7.4
Method in brief: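 Shake-flask method using octanol and PBS pH 7.4, each pre-saturated with the other. Compound was shaken 2 h at 850 rpm, 25 °C, then the phases were separated by centrifugation and both layers diluted and analysed by LC-MS/MS. LogD = log(octanol AUC × relative dilution / buffer AUC).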

[17] = Solubility at 25 degC of compound (diluted from DMSO) in PBS at pH 7.4 determined after 24h (1h sonication, 22h shaking, 1h sonication) by LCMS/MS; type: physicochemical
[18] = Concentration of drug in plasma at 4h following oral drug adminstration at given dose. Determined by LCMS/MS; type: ADME, organism-based; settings: CD1, mouse
Method in brief: (§4)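 Plasma sampled from the mice of the efficacy experiments, each animal sampled once: one animal per group at 1, 4 and 8 h, two per group at 24 h. Plasma prepared by acetonitrile protein precipitation and analysed by LC-MS against a 10-point calibration line spiked in blank matrix, with QCs at three or more levels.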

[19] = Percentage of parent compound remaining after incubation for 90 minutes with cyropreserved human hepatocytes at a concentration of 1uM compound and 1 million cells/uL, determined by LCMS/MS; type: ADME, tissue-based, Hepatocyte; settings: cryopreserved human hepatocytes, read-out: Stability; method in brief: as §3
[20] = Concentration of drug in plasma at 24h following oral drug adminstration at given dose. Determined by LCMS/MS; type: ADME, organism-based; settings: CD1, mouse; method in brief: as §4
[21] = Solubility at 25 degC of compound (diluted from DMSO) in FeSSIF at pH 5.0 (11.2 g/l of SIF powder [Na-taurocholate: 15.0mM, Lecithin:3.75mM, Pancreatin:40mg/ml], 4.04 g/l of NaOH, 8.65 g/l Glacial Acetic Acid, 11.87 g/l NaCl) determined after 24h (1h sonication, 22h shaking, 1h sonication) by LCMS/MS; type: physicochemical
[22] = Solubility at 25 degC of compound (diluted from DMSO) in FaSSIF at pH 6.5 (2.24 g/l of SIF powder [Na-taurocholate: 3.0mM, Lecithin:0.75mM, Pancreatin:10mg/ml], 0.42 g/l of NaOH, 4.4 g/l NaH₂PO₄ monobasic dihydrate, 6.19 g/l NaCl) determined after 24h (1h sonication, 22h shaking, 1h sonication) by LCMS/MS; type: physicochemical
Schistosoma mansoni [23] = assay: Percentage of worms remaining following treatment of female CD1 mice infected with S. mansoni worms (21 day old - juvenile or 42 day old - adult) with compound by oral gavage. Worms were recovered by portal perfusion with citrate saline 8-14 days post treatment and counted. Percentages are from a mean of 5 or 6 animals.; type: functional, Mus musculus; set-up: concentration or dose not given beside the values
Method in brief: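 Female CD1 mice were infected subcutaneously with 150 cercariae and treated at day 21 (juvenile) or day 42 (adult). Single oral gavage, or two doses 12 h apart, given in 7% Tween-80/3% ethanol/water (sonicated) or in 1:19 DMSO:corn oil. Controls received vehicle only. Worm recoveries are group means, n = 5–6.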

[24] = Percentage of parent compound remaining after incubation for 90 minutes with cyropreserved mouse hepatocytes at a concentration of 1uM compound and […], determined by LCMS; type: ADME, tissue-based, Hepatocyte; settings: cryopreserved mouse hepatocytes, read-out: Stability; method in brief: as §3
[25] = Plasma protein binding determined at 10uM by LC-MS/MS.; settings: human
[26] = Percentage of parent compound remaining after incubation for 30 minutes with cyropreserved human hepatocytes at a concentration of 1uM compound and 1 million cells/uL, determined by LCMS/MS; type: ADME, tissue-based, Hepatocyte; settings: cryopreserved human hepatocytes, read-out: Stability; method in brief: as §3
[27] = Concentration required to kill 50% MRC5 cells as detected by Alamar blue staining; settings: homo sapiens, read-out: TC50 (the source's name)

Row | Binding ([1]; mouse) [%] | half-life [2] [min] | clearance [6] [mL/min/kg] | concentration at 4 h [7] [ng/mL] | Vd [8] [L/kg] | AUC(0-inf) [11] [ng·h/mL] | bioavailability [12] [%] | Tmax [13] [min] | concentration at 24 h [14] [ng/mL] | remaining at 0.5 h, 1 µM [15] [%] | Lipophilicity [16] | solubility kinetic at 24 h [17] [µM] | Binding ([1]; human) [%] | concentration at 4 h [18] [ng/mL] | concentration at 24 h [20] [ng/mL] | Compound | CC50 [3] [µM] | EC50 (Schistosoma mansoni [4]) [nM] | EC50 (Schistosoma mansoni [9]) [nM] | CC50 [10] [µM] | Efficacy (Schistosoma mansoni [23]) [%] | also measured
1 | 99.93 | 115 | 79.2 | 3.5 | 5.13 | 105 | 7.84 | 15 | 0.1 | 36.2 | 3.63 = | 2.11 (≈ 0.902 µg/mL) |  |  |  | COc1ccc(-c2c(C(C)C)nc3cnc(-c4cccc(C(F)(F)F)c4)cn23)cc1O | > 11.1 | 65.9 | < 82 | 21.9 |  | EC50 (Schistosoma japonicum): 85 nM; Binding ([5]; human): 100%; Binding ([5]; mouse): 100%; EC50 (Schistosoma haematobium): 61.2 nM
2 | 99.9935 | 1480 | 3.82 | 208 | 7.32 | 2210 | 83.2 | 15 | 123 |  | 6.33 = | 0.742 (≈ 0.362 µg/mL) | 99.9955 | 104 | 10.4 | CCc1nc2cnc(-c3ccc(F)c(C(F)(F)C(F)(F)F)c3)cn2c1-c1c(F)cc(O)cc1F | 7.23 | 13.6 | 9.11 |  | 49.1 | remaining at 1.5 h, 1 µM [19]: 41.7%; solubility kinetic at 24 h [21]: 200 µM (≈ 97.5 µg/mL); solubility kinetic at 24 h [22]: 111 µM (≈ 54.1 µg/mL); remaining at 1.5 h, 1 µM [24]: 61.5%
3 |  |  |  |  |  |  |  |  |  |  | 4.92 = | 2.62 (≈ 0.978 µg/mL) |  |  |  | COc1ccc(-c2cnc3cnc(-c4cccc(C(C)C)c4)cn23)cc1OC |  | 2570 | 1340 | 27.8 |  | Binding [25]: 99.985%
4 | 99.975 |  | 2.25 | 680 | 1.94 | 3800 | 69.6 | 15 | 151 | 83.8 | 4.34 = |  | 100 | 1040 | 460 | Oc1cc(F)c(-c2c(C3CC3)nc3cnc(-c4ccc(F)c(C(F)(F)F)c4)cn23)c(F)c1 | 8.9 | 33.7 | 44.3 |  | 75 | remaining at 0.5 h, 1 µM [26]: 42.1%; remaining at 1.5 h, 1 µM [24]: 53%
5 | 100 | 972 | 3.43 | 376 | 4.37 | 2450 | 95.8 | 60 | 176 | 81.9 | 4.7 = | 1.42 (≈ 0.647 µg/mL) | 100 | 75 | 60.4 | Fc1ccc(-c2cn3c(-c4ccc5[nH]ncc5c4F)c(C4CC4)nc3cn2)cc1C(F)(F)F | 16.1 | 36.1 | 50.7 |  | 88 | remaining at 0.5 h, 1 µM [26]: 95.2%; remaining at 1.5 h, 1 µM [24]: 79.5%
6 |  |  |  |  |  |  |  |  |  |  | 3.62 = | 0.383 (≈ 0.126 µg/mL) |  |  |  | CC(C)c1cccc(-c2cn3c(-c4ccc(O)cc4)cnc3cn2)c1 |  | 1500 | 1340 | 30 |  | CC50 [27]: > 30 µM
7 |  |  |  |  |  |  |  |  |  |  |  |  |  |  |  | O=C(C1CCCCC1)N1CC(=O)N2CCc3ccccc3C2C1 (configuration not stated) [PRAZIQUANTEL] |  | 4700 | 300 | > 50 | 79 | EC50 (Schistosoma japonicum): 161 nM; EC50 (Schistosoma haematobium): 84.4 nM
8 |  |  |  |  |  |  |  |  |  | 26.4 | 3.56 = | 2.29 (≈ 0.823 µg/mL) |  |  |  | COc1ccc(-c2cnc3cnc(-c4cccc(C(C)C)c4)cn23)cc1O |  | 486 | 263 | 18.6 |  | CC50 [27]: 18.6 µM
